Measured values published in ChEMBL document CHEMBL1122273, “5-sulfamoylorthanilic acids, a sulfonamide series with salidiuretic activity” (J Med Chem, 1983).
Activity calls are given as the source filed them. The calls are words filed in the database; no cut-off is given here.

Experiments:
[1] = It is the ratio, measured as saluretic activity in the dog as concentration of Cl- in urinary excretion (dose 1.56 mg/Kg, po) to that of (Na++K+); type: functional, Urine
Summary of the method: (§1)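 Trained male beagles, fasted 24 h with tap water ad libitum. Bladder emptied by catheter, then 20 mL/kg tap water by stomach tube, with 4 mL/kg water at each hourly catheterization up to 8 h. The first 2 h of urine served as control. Oral dosing came after the second catheterization, and 1–6 h urine was pooled. Na⁺ and K⁺ were measured by flame photometry, Cl⁻ argentometrically, in mequiv/kg.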

Canis familiaris [2] = assay: Saluretic activity in the dog measured as concentration of Cl - in urinary excretion (2 animals/dose) at (dose 1.56 mg/Kg, po); type: functional, Canis lupus familiaris, Urine
Summary of the method: (§2)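 Male beagles trained to the procedures, food withdrawn 24 h before, tap water ad libitum. Bladder emptied by catheter, then 20 mL/kg tap water by stomach tube, plus 4 mL/kg orally at each hourly catheterization up to 8 h. The first 2 h of urine served as control. Compound given orally after the second catheterization. Urine from 1–6 h post-dose pooled; Na⁺ and K⁺ by flame photometry, Cl⁻ argentometrically, in mequiv/kg.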

Canis familiaris [3] = assay: Saluretic activity in the dog measured as concentration of Na+ in urinary excretion (2 animals/dose) at (dose 1.56 mg/Kg, po); type: functional, Canis lupus familiaris, Urine
Summary of the method: (§3)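 Male beagles trained to rest on a table and to accept stomach tube and catheter. Food withdrawn 24 h before, tap water ad libitum. Bladder emptied by catheter, then 20 mL/kg tap water by stomach tube. Catheterized hourly up to 8 h with 4 mL/kg water orally each time; first 2 h urine served as control. Oral dosing after second catheterization. Pooled 1–6 h urine; Na⁺/K⁺ by flame photometry, Cl⁻ argentometrically.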

[4] = It is the ratio, measured as saluretic activity in the dog as concentration of Na+ in urinary excretion (dose 1.56 mg/Kg, po) to that of K; type: functional, Urine; summary of the method: as §1
Canis familiaris [5] = assay: Diuretic activity in the dog (2 animals/dose) at (dose 1.56 mg/Kg), when administered perorally; type: functional, Canis lupus familiaris, Urine; summary of the method: as §1
Rattus norvegicus [6] = species: Rattus norvegicus; assay: Saluretic activity in the rat measured as concentration of K+ in urine; type: functional
Summary of the method: (§4)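 Rats deprived of food 24 h, water ad libitum, dosed 50 mg/kg by stomach tube as suspension in 2% starch, no extra water load. Groups of three in diuresis funnels; urine over first 5 h collected. Na⁺ and K⁺ by flame photometry, Cl⁻ argentometrically; expressed as mequiv/kg.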

Rattus norvegicus [7] = species: Rattus norvegicus; assay: Diuretic activity in the rats, determined by a modified Lipschitz test; type: functional, Urine
Summary of the method: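 Modified Lipschitz test: rats deprived of water 24 h, grouped in threes of similar weight in diuresis funnels. Oral dose of 50 mg/kg, suspended in 2% starch solution, by stomach tube.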

Canis familiaris [8] = assay: Saluretic activity in the dog measured as concentration of K+ in urinary excretion (2 animals/dose) at (dose 1.56 mg/Kg, po); type: functional, Canis lupus familiaris, Urine; summary of the method: as §3
Rattus norvegicus [9] = species: Rattus norvegicus; assay: Saluretic activity in the rat measured as concentration of chloride in urine; type: functional; summary of the method: as §4
Rattus norvegicus [10] = species: Rattus norvegicus; assay: Saluretic activity in the rat measured as concentration of Na+ in urine; type: functional; summary of the method: as §4
[11] = It is the ratio, measured as saluretic activity in the dog as concentration of Cl- in urinary excretion (dose 1.56 mg/Kg, po) to that of (Na+)+(K+); type: functional, Urine; summary of the method: as §1
Rattus norvegicus [12] = assay: Salidiuretic activity on the basis of the 50 mg/kg po rat assay; Compound was moderately active active; type: functional, organism-based; parameters: dose 50 mg/kg; settings: Urine
Canis familiaris [13] = assay: Salidiuretic activity on the basis of the 1.56 mg/Kg po dog assay; Compound was highly active; type: functional, organism-based; settings: Canis lupus familiaris; Urine
Canis familiaris [14] = assay: Saluretic activity in the dog measured as concentration of K+ in urinary excretion (2 animals/dose) at (dose 1.56 mg/Kg, perorally); type: functional, Canis lupus familiaris, Urine; summary of the method: as §2
Canis familiaris [15] = assay: Saluretic activity in the dog measured as concentration of Na+ in urinary excretion (2 animals/dose) at (dose 1.56 mg/Kg, perorally); type: functional, Canis lupus familiaris, Urine; summary of the method: as §3
Rattus norvegicus [16] = assay: Salidiuretic activity on the basis of the 50 mg/kg perorally rat assay; NA means inactive; settings: Urine
[17] = It is the ratio, measured as saluretic activity in the dog as concentration of Na+ in urinary excretion (dose 1.56 mg/Kg, perorally) to that of K; type: functional, Urine; summary of the method: as §1
[18] = It is the ratio, measured as saluretic activity in the dog as concentration of Cl- in urinary excretion (dose 1.56 mg/Kg, perorally) to that of (Na+)+(K+); type: functional, Urine; summary of the method: as §1
Canis familiaris [19] = assay: Saluretic activity in the dog measured as concentration of Cl - in urinary excretion (2 animals/dose) at (dose 1.56 mg/Kg, perorally); type: functional, Canis lupus familiaris, Urine; summary of the method: as §2
Canis familiaris [20] = assay: Salidiuretic activity on the basis of the 1.56 mg/Kg perorally dog assay; compound was found to be active; type: functional, organism-based; settings: Canis lupus familiaris; Urine
Rattus norvegicus [21] = assay: Salidiuretic activity on the basis of the 50 mg/kg po rat assay; compound was active; type: functional, organism-based; parameters: dose 50 mg/kg; settings: Urine
Canis familiaris [22] = assay: Salidiuretic activity on the basis of the 1.56 mg/Kg po dog assay; compound was moderately active; type: functional, organism-based; settings: Canis lupus familiaris; Urine
Canis familiaris [23] = assay: Salidiuretic activity on the basis of the 1.56 mg/Kg perorally dog assay; Compound was highly active; type: functional, organism-based; settings: Canis lupus familiaris; Urine
Rattus norvegicus [24] = assay: Salidiuretic activity on the basis of the 50 mg/kg perorally rat assay; Compound was highly active; type: functional, organism-based; parameters: dose 50 mg/kg; settings: Urine
Rattus norvegicus [25] = assay: Salidiuretic activity on the basis of the 50 mg/kg po rat assay; Compound was active; settings: Urine
Canis familiaris [26] = assay: Salidiuretic activity on the basis of the 1.56 mg/Kg perorally dog assay; compound was found to be highly active; type: functional, organism-based; settings: Canis lupus familiaris; Urine
Rattus norvegicus [27] = assay: Salidiuretic activity on the basis of the 50 mg/kg perorally rat assay; compound was found to be highly active; type: functional, organism-based; parameters: dose 50 mg/kg; settings: Urine
Rattus norvegicus [28] = assay: Salidiuretic activity on the basis of the 50 mg/kg po rat assay; compound was found to be active; type: functional, organism-based; parameters: dose 50 mg/kg; settings: Urine
Canis familiaris [29] = assay: Salidiuretic activity on the basis of the 1.56 mg/Kg po dog assay; compound was found to be active; type: functional, organism-based; settings: Canis lupus familiaris; Urine

Structure (SMILES)	Saldiuretic activity (Canis familiaris [2]) [m equiv 6hr-1 kg-1]	Saluretic activity (Canis familiaris [3]) [m equiv 6hr-1 kg-1]	Ratio [4]	Diuretic activity (Canis familiaris [5]) [ml kg-1 6hr-1]	Saluretic activity (Rattus norvegicus [6]) [m equiv 5hr-1 kg-1]	Diuretic activity (Rattus norvegicus [7]) [mL/kg]	Saldiuretic activity (Canis familiaris [8])	Saluretic activity (Rattus norvegicus [9]) [m equiv 5hr-1 kg-1]	Saluretic activity (Rattus norvegicus [10]) [m equiv 5hr-1 kg-1]	Ratio [11]	further results
CCCCS(=O)(=O)c1cc(NCc2ccco2)c(S(=O)(=O)[O-])cc1S(N)(=O)=O.[Na+]	5.78	4.92	5	65.5	2.2	3.8	0.97 m equiv 6hr-1 kg-1	8.7	7.3		Ratio [1]: 1
NS(=O)(=O)c1cc(S(=O)(=O)[O-])c(NCc2ccco2)cc1SC1CCCCC1.[K+]	0.32	0.27	3.9	32.6	0.5	0.8	0.07 m equiv 6hr-1 kg-1	1.9	1.4	0.95	
CN(c1ccccc1)c1cc(NCc2ccccc2)c(S(=O)(=O)[O-])cc1S(N)(=O)=O.[Na+]	7.34	6.59	4.4	71.7	1.4	2.6		4	3.5	0.9	Saldiuretic activity (Rattus norvegicus [12]): Active; Saluretic activity (Canis familiaris [8]): 1.51 m equiv 6hr-1 kg-1; Saldiuretic activity (Canis familiaris [13]): Active
NS(=O)(=O)c1cc(S(=O)(=O)[O-])c(NCCc2ccco2)cc1Oc1ccccc1.[K+]				35.2	0.7	1.2		0.9	0.6		Saluretic activity (Canis familiaris [14]): 0.21 m equiv 6hr-1 kg-1; Saluretic activity (Canis familiaris [15]): 0.89 m equiv 6hr-1 kg-1; Diuretic activity (Rattus norvegicus [16]): inactive; Ratio [17]: 4.2; Ratio [18]: 1.1; Saldiuretic activity (Canis familiaris [19]): 1.18 m equiv 6hr-1 kg-1; Saldiuretic activity (Canis familiaris [20]): Active
CN(c1ccccc1)c1cc(NCCc2ccco2)c(S(=O)(=O)[O-])cc1S(N)(=O)=O.[K+]	5.81	4.7	4.3	59.9	2	1.2		3.2	2.2	1	Saluretic activity (Canis familiaris [8]): 1.08 m equiv 6hr-1 kg-1
NS(=O)(=O)c1cc(S(=O)(=O)[O-])c(NCc2ccccc2)cc1S(=O)(=O)C1CCCCC1.[Na+]	3.94	3.23	5.8	51	1.7	0.5		1.8	2	1.05	Saldiuretic activity (Rattus norvegicus [21]): Active; Saluretic activity (Canis familiaris [8]): 0.56 m equiv 6hr-1 kg-1; Saldiuretic activity (Canis familiaris [22]): Weak activity
CCCCSc1cc(NCc2ccco2)c(S(=O)(=O)[O-])cc1S(N)(=O)=O.[K+]	1.43	1.06	3	32.8	2.2	2.5	0.35 m equiv 6hr-1 kg-1	3.6	3.6	1	
CN(c1ccccc1)c1cc(NCc2ccco2)c(S(=O)(=O)O)cc1S(N)(=O)=O											Saldiuretic activity (Canis familiaris [23]): Active; Saldiuretic activity (Rattus norvegicus [24]): Active
CN(c1ccccc1)c1cc(NCc2cccs2)c(S(=O)(=O)[O-])cc1S(N)(=O)=O.[Na+]	7.03	5.86	4.3	70.6	0.7	1.8	1.37 mequiv kg-1 6hr-1	2	1.8	0.95	Saldiuretic activity (Rattus norvegicus [25]): Active; Saldiuretic activity (Canis familiaris [13]): Active
NS(=O)(=O)c1cc(S(=O)(=O)O)c(NCc2ccco2)cc1Oc1ccccc1											Saldiuretic activity (Canis familiaris [26]): Active; Saldiuretic activity (Rattus norvegicus [27]): Active
N.NS(=O)(=O)c1cc(S(=O)(=O)O)c(NCc2ccccc2)cc1Oc1ccccc1				48	2.2	3		6.9	4.9		Saluretic activity (Canis familiaris [14]): 0.53 m equiv 6hr-1 kg-1; Saluretic activity (Canis familiaris [15]): 3.12 m equiv 6hr-1 kg-1; Saldiuretic activity (Rattus norvegicus [28]): Active; Ratio [17]: 5.9; Ratio [18]: 1.1; Saldiuretic activity (Canis familiaris [19]): 3.91 m equiv 6hr-1 kg-1; Saldiuretic activity (Canis familiaris [29]): Active
